Measured values of several laboratories.
Cnr2: Cannabinoid receptor 2 (Cnr2, Mus musculus, UniProt P47936)
pol: pol (Feline immunodeficiency virus, UniProt P16088)
mreB: mreB (Escherichia coli, UniProt P0A9X4)
CTSL: Procathepsin L (CTSL, Homo sapiens, UniProt P07711)
G protein-coupled receptor 88: G protein-coupled receptor 88 (Homo sapiens, UniProt Q9GZN0)

Compound | target | assay | test system | setting | quantity | value
CCOC(=O)C(CC)(CCCSCCOCCOCCOCCNC(=O)OC(C)(C)C)NC(=O)c1ccc(C2CC2)c(Cc2ccc(F)cc2)n1 (stereo not shown) | Cnr2 | cAMP, agonist |  |  | EC50 | 0.021 µM
C[C@H](N)Cn1ncc2ccc3c(c21)CCCO3 | Alpha-1B adrenergic receptor (Adra1b, Rattus norvegicus, UniProt P15823) | ligand displacement, radioligand |  |  | IC50 | 74 µM
Cc1cc(/C=C/C#N)cc(C)c1Nc1ccnc(Nc2ccc(C#N)cc2)n1 | pol | enzyme activity, inhibitor |  |  | IC50 | 0.0509 µM
CC(N)c1cc2cc(Br)ccc2[nH]1 (stereo not shown) | mreB | ATPase activity, inhibitor, absorbance |  |  | IC50 | 120 µM
CCCCNNC(=O)c1ccc(Br)cc1 | Histone deacetylase 4 (HDAC4, Homo sapiens, UniProt P56524) | enzyme activity, inhibitor, fluorescence |  |  | IC50 | > 100 µM
CC(C)C[C@H](NC(=O)[C@H]1O[C@@H]1C(=O)O)C(=O)NCCCCN=C(N)N | CTSL | enzyme activity, inhibitor |  |  | IC50 | 0.000238 µM
Cc1nonc1Cn1nnc2c(N3CC[C@H](O)C3)nc(C(C)(C)C)nc21 | Cnr2 | cAMP, agonist |  |  | EC50 | 0.0002 µM
CCOC(=O)C(CC)(CCCSCCOCCOCCNc1ccc([N+](=O)[O-])c2nonc12)NC(=O)c1ccc(C2CC2)c(Cc2ccc(F)cc2)n1 (racemic) | Cnr2 | ligand displacement, radioligand |  | cell membranes | Ki | 0.073 µM
Cc1nc([C@@](C)(CC2CC2)NC(=O)c2cc(OCC(F)(F)F)c(C3CC3)cn2)no1 | Cnr2 | ligand displacement, radioligand |  | cell membranes | Ki | 0.006 µM
CCOC(=O)c1c(NCc2ccc(SC)cc2)c2cccc(C)c2[nH]c1=O | Anoctamin-2 (ANO2, Homo sapiens, UniProt Q9NQ90) | ion flux, inhibitor |  |  | IC50 | 0.99 µM
Cc1cc(SCc2sc(-c3ccc(C(F)(F)F)c(F)c3)nc2C)ccc1OCC(=O)O | Thyroid hormone receptor beta (THRB, Homo sapiens, UniProt P10828) | reporter gene, antagonist, luciferase |  |  | IC50 | 25.8 µM
CC(NCCCNC(=O)c1cc(Cl)c(Cl)s1)c1cc2cc(Br)ccc2[nH]1 (stereo not shown) | mreB | ATPase activity, inhibitor, absorbance |  |  | IC50 | 6 µM
Cc1ccnc2c1NC(=O)c1cccnc1N2C1CC1 | pol | enzyme activity, inhibitor |  |  | IC50 | 1.4 µM
NCCCNC1CCCCc2c1[nH]c1ccc(Br)cc21 (stereo not shown) | mreB | ATPase activity, inhibitor, absorbance |  |  | IC50 | 25 µM
C=CC(O)CO (stereo not shown) | Cytochrome P450 2E1 (Cyp2e1, Rattus norvegicus, UniProt P05182) | enzyme activity, inhibitor | Fischer 344 rat, liver microsomes | 30 min | IC50 | 1000 µM
CCOC(=O)[C@](CC)(CCC[S+]([O-])CCOCCOCCNC(=O)OC(C)(C)C)NC(=O)c1ccc(C2CC2)c(Cc2ccc(F)cc2)n1 (stereo partly shown) | Cnr2 | cAMP, agonist |  |  | EC50 | 0.065 µM
N[C@@H](CCP(=O)(O)O)C(=O)O | Metabotropic glutamate receptor 7 (Grm7, Rattus norvegicus, UniProt P35400) | calcium signal, agonist |  |  | EC50 | 117 µM
CCCc1ccc(-c2ccc([C@@H](CO)C(=O)N[C@H](C)c3ccccc3)cc2)cc1 | G protein-coupled receptor 88 | cAMP, agonist, TR-FRET |  |  | EC50 | 0.138 µM
CC[C@H]1NC(=O)[C@@H]2CSC(=N2)[C@H](Cc2ccccc2)N(C)C(=O)[C@@H]2CCCN2C(=O)[C@H](C(C)C)N(C)C(=O)[C@H](Cc2ccccc2)OC(=O)[C@H](C)[C@@H](C)NC(=O)[C@@H]([C@@H](C)O)NC(=O)[C@@H](CC(C)C)N(C)C(=O)[C@@H]2CSC1=N2 | CTSL | enzyme activity, inhibitor |  |  | IC50 | 20.4 µM
CC[C@H](C)COc1ccc([C@@H](CO)C(=O)N[C@H](C)c2ccccc2)cc1 | G protein-coupled receptor 88 | cAMP, agonist, TR-FRET |  |  | EC50 | 2 µM
C[C@]12CC[C@@H]3c4ccc(O)cc4CC[C@H]3[C@@H]1CC[C@@H]2O | Protein disulfide-isomerase (P4HB, Homo sapiens, UniProt P07237) | binding, radioligand |  |  | Kd | 1.5 µM
CCOC(=O)C(CC)(CCCSCCOCCOCCOCCOCCNC(=O)OC(C)(C)C)NC(=O)c1ccc(C2CC2)c(Cc2ccc(F)cc2)n1 (stereo not shown) | Cnr2 | cAMP, agonist |  |  | EC50 | 0.031 µM
O=P(O)(O)Oc1ccccc1OP(=O)(O)O | Signal transducer and activator of transcription 5B, SH2 (STAT5B, Homo sapiens, UniProt P51692) | ligand displacement, FP |  |  | IC50 | 1.95 µM
NC(=O)[C@@H]1CC(F)(F)CN1C(=O)c1ccc(N2CC(F)(F)C2)c(OCC2CC2)n1 | Cnr2 | cAMP, agonist |  |  | EC50 | 0.003 µM
O=[As](O)(O)c1ccc(Cc2ccc([As](=O)(O)O)cc2)cc1 | Autotaxin (ENPP2, Homo sapiens, UniProt Q13822) | enzyme activity, inhibitor, absorbance |  | pH 8 | Ki | 0.026 µM
